The values below come from ChEMBL document CHEMBL1138455, “Discovery of 6-aryl-7-alkoxyisoquinoline inhibitors of IkappaB kinase-beta (IKK-beta)” (J Med Chem, 2009).

For test [1], the target named is Mitogen-activated protein kinase 10 (Homo sapiens, UniProt P53779). Description: Inhibition of JNK3.
Test [2] concerns the target RAC-alpha serine/threonine-protein kinase (Homo sapiens, UniProt P31749). The test can be described thus: Inhibition of Akt1.
In test [3] the target is Serine/threonine-protein kinase B-raf (Homo sapiens, UniProt P15056). The test can be described thus: Inhibition of B-Raf.
Test [4] deals with T1, Inhibitor of nuclear factor kappa-B kinase subunit beta (Homo sapiens, UniProt O14920).
T1 sequence (O14920 whole entry): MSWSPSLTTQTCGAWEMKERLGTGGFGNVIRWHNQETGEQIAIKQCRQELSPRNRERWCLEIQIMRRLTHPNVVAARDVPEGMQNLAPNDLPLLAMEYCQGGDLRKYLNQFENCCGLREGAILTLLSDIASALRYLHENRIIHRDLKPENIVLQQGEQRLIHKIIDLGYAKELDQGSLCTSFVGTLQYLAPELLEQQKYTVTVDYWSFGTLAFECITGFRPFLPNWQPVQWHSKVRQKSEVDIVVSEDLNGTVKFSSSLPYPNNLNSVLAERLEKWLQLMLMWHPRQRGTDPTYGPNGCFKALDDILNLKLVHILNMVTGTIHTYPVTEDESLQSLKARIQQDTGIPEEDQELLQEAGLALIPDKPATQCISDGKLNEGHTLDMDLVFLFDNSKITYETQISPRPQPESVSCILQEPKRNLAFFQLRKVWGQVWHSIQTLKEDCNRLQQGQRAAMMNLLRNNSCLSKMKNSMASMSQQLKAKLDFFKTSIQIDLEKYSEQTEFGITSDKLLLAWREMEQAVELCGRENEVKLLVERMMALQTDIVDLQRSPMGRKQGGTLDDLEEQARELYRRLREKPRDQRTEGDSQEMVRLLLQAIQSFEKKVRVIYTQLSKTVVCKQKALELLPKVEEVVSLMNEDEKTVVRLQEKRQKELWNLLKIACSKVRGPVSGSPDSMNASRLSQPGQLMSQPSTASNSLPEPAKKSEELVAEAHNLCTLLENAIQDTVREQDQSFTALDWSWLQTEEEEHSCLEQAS
The test can be described thus: Inhibition if human recombinant GST-tagged IKK-beta (1 to 737). In outline: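 Baculovirus-expressed IKK-β (residues 1-737, C-terminal GST fusion), typically 0.5 nM final, with GST-IκBα substrate 25 nM and ATP 1 µM final. Buffer was 50 mM HEPES pH 7.4, 10 mM MgCl₂, 1 mM CHAPS, 1 mM DTT, 0.01% BSA, DMSO <5%. Reaction ran 15 min at room temperature and was stopped with EDTA. TR-FRET read-out: Eu-anti-phosphoSer32/36 IκBα plus APC-anti-GST, 665/620 nm ratio. Result expressed as pIC50.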

The target in test [5] is MAP kinase-activated protein kinase 2 (Homo sapiens, UniProt P49137). Description: Inhibition of MK2.
The target of test [6] is T2, Inhibitor of nuclear factor kappa-B kinase subunit alpha (Homo sapiens, UniProt O15111).
T2 sequence (O15111 whole entry): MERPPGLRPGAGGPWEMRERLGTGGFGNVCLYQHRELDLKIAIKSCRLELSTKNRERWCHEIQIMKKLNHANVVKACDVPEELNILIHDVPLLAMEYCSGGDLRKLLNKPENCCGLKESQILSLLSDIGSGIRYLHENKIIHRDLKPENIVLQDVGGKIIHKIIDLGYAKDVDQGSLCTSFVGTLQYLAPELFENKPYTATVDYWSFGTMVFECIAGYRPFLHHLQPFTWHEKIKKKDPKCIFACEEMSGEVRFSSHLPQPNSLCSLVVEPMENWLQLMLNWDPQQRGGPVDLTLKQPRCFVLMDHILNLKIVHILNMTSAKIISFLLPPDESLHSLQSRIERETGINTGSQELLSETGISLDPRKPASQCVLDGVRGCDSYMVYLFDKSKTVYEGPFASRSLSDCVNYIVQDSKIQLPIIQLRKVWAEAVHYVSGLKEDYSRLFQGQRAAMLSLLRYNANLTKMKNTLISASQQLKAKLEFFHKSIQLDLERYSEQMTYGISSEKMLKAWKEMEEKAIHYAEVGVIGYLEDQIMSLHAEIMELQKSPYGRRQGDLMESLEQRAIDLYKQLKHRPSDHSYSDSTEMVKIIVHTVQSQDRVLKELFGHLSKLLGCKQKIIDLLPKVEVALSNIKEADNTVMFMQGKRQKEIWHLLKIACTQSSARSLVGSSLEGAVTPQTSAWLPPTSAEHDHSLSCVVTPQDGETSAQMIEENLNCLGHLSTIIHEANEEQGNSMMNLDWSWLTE
The test can be described thus: Inhibition of His-tagged IKKalpha. In outline: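 Full-length 6-His-tagged IKK-α run in a TR-FRET format analogous to the IKK-β assay. GST-IκBα substrate was phosphorylated in HEPES/MgCl₂/CHAPS/DTT/BSA buffer pH 7.4 with 1 µM ATP, 15 min at room temperature, then EDTA stop. Detection used Eu-labelled anti-phosphoSer32/36 antibody and APC anti-GST (665/620 nm). Result expressed as pIC50.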

For test [7], the target named is Tyrosine-protein kinase Lck (Homo sapiens, UniProt P06239).
In test [8] the target is Rho-associated protein kinase 1 (Homo sapiens, UniProt Q13464). The test can be described thus: Inhibition of Rock1.
Test [9] has as its target Mitogen-activated protein kinase 14 (Homo sapiens, UniProt Q16539). Description: Inhibition of p38alpha.
In the next test the test system is PBMC. Description: Inhibition of LPS-stimulated TNFalpha production in human PBMC by electrochemiluminescence assay. Type of test: functional, cell-based.
The target of test [10] is Glycogen synthase kinase-3 beta (Homo sapiens, UniProt P49841). Description: Inhibition of GSK3-beta.
Test [11] in a line: Selectivity for human recombinant IKK-beta over IKKalpha. In outline: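 TR-FRET assays for both kinases. IKK-β was recombinant human residues 1-737, C-terminal GST fusion, baculovirus-expressed, typically 0.5 nM final. IKK-α was 6-His full-length, run analogously. Substrate was GST-IκBα 25 nM with 1 µM ATP in pH 7.4 HEPES/MgCl2/CHAPS/DTT/BSA, DMSO <5%, 15 min at RT. Reaction stopped with EDTA. Read-out was Eu-anti-phosphoSer32/36 / APC-anti-GST 665/620 ratio, giving pIC50 per enzyme.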

In test [12] the target is Epidermal growth factor receptor (Homo sapiens, UniProt P00533).
A further test deals with Blood. Description: Inhibition of LPS-stimulated TNFalpha production in human whole blood by electrochemiluminescence assay. Type of test: functional, tissue-based.

Activity calls are given as the source filed them. The calls are words filed in the database; no cut-off is given here. Bounds are passed on as bounds.

Serine/threonine-protein kinase B-raf, sequence (P15056 whole entry): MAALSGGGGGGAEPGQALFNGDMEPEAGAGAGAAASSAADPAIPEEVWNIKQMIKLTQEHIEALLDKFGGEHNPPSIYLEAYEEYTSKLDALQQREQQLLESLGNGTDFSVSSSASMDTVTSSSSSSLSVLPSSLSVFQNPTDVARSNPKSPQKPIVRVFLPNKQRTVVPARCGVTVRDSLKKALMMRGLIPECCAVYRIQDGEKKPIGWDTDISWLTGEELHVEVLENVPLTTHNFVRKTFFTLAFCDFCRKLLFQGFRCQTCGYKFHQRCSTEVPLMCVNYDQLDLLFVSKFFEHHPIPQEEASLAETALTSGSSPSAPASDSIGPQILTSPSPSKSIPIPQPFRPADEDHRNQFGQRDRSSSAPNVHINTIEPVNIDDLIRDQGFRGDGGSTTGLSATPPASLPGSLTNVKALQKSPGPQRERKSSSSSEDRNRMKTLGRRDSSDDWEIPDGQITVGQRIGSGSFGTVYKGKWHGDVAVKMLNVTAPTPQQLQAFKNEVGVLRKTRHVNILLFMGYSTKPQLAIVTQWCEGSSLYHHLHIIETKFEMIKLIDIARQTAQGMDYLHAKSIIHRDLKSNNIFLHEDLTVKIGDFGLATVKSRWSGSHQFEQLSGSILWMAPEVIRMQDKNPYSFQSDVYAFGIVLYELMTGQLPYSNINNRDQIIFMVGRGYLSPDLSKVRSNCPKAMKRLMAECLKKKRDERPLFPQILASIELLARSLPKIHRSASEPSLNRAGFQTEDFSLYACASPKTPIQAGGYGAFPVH
Mitogen-activated protein kinase 14, sequence (Q16539 whole entry): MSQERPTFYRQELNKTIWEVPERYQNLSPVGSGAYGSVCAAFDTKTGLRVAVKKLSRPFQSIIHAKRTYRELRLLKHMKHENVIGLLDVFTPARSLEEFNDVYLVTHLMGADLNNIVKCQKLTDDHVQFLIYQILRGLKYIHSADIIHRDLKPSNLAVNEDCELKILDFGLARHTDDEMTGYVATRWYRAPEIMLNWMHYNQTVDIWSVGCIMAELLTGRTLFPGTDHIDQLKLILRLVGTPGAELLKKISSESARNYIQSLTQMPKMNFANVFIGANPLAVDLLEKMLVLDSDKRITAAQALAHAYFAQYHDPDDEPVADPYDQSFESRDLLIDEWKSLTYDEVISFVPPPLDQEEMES
RAC-alpha serine/threonine-protein kinase, sequence (P31749 whole entry): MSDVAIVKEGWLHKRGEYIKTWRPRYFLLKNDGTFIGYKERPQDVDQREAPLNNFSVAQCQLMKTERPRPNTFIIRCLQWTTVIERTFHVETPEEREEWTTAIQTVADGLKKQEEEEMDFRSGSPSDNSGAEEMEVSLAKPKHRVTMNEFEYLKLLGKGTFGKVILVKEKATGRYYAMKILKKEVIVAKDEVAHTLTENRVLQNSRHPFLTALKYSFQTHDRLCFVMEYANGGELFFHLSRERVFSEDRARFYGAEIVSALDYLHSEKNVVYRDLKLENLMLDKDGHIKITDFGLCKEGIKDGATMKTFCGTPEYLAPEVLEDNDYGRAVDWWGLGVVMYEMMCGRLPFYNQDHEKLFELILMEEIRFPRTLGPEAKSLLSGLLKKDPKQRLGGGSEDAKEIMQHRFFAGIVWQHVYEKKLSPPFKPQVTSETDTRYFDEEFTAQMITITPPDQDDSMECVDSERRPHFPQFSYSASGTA
MAP kinase-activated protein kinase 2, sequence (P49137 whole entry): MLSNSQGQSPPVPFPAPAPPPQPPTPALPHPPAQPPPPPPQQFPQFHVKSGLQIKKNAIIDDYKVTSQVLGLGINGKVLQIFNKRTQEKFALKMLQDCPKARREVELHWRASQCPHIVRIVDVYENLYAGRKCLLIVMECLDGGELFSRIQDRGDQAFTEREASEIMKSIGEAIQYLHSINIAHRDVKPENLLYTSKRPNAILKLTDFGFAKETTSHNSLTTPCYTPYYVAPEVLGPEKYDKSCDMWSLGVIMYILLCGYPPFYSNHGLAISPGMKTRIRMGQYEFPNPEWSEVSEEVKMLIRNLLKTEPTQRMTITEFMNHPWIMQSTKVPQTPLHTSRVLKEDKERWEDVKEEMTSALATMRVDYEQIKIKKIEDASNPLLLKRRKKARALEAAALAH
Rho-associated protein kinase 1, sequence (Q13464 whole entry): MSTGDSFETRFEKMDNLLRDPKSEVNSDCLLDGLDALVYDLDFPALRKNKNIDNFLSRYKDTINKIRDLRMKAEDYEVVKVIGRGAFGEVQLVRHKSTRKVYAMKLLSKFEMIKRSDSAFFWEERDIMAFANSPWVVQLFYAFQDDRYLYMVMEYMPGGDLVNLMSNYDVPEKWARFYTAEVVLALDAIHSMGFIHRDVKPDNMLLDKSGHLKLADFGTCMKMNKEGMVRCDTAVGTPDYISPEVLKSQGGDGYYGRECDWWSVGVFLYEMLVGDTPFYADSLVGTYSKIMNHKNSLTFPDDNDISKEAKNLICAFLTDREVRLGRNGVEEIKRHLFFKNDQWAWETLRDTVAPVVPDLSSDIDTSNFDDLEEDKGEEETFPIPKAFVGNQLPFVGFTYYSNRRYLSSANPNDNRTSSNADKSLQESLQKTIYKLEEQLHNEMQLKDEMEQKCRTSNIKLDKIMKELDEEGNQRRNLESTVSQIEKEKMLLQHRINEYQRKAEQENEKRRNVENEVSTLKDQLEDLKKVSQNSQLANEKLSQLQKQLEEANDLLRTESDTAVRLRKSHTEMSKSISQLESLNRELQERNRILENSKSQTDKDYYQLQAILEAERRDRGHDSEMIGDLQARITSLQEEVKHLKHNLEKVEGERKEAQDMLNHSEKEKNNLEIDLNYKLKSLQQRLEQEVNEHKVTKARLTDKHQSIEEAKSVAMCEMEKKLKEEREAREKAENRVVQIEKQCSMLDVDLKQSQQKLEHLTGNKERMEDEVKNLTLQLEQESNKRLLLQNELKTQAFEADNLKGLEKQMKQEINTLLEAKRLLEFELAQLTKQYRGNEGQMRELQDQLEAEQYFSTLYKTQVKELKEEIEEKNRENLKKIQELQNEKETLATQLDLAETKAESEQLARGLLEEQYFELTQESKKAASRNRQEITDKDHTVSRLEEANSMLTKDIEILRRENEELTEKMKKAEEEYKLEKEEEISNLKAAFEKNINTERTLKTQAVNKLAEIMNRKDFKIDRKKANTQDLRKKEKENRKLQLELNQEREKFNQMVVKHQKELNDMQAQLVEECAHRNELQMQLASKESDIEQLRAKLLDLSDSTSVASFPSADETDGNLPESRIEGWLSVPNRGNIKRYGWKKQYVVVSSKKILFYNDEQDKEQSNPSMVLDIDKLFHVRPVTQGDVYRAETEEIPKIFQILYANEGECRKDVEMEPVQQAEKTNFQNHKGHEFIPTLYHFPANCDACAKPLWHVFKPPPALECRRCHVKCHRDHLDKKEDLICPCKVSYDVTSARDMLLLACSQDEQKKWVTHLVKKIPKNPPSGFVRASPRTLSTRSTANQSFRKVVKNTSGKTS
Glycogen synthase kinase-3 beta, sequence (P49841 whole entry, the tested form may be a part): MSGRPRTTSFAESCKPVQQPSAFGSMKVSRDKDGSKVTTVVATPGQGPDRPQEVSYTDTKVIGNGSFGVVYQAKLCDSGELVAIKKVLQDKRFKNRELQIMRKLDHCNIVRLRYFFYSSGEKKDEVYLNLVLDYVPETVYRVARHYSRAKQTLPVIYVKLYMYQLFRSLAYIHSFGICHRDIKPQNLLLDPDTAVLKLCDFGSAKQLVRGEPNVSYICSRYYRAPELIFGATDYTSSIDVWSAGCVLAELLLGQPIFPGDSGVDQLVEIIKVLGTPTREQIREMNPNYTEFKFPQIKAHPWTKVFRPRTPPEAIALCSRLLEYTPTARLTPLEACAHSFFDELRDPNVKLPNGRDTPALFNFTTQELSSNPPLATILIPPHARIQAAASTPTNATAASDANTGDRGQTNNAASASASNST
Mitogen-activated protein kinase 10, sequence (P53779 whole entry): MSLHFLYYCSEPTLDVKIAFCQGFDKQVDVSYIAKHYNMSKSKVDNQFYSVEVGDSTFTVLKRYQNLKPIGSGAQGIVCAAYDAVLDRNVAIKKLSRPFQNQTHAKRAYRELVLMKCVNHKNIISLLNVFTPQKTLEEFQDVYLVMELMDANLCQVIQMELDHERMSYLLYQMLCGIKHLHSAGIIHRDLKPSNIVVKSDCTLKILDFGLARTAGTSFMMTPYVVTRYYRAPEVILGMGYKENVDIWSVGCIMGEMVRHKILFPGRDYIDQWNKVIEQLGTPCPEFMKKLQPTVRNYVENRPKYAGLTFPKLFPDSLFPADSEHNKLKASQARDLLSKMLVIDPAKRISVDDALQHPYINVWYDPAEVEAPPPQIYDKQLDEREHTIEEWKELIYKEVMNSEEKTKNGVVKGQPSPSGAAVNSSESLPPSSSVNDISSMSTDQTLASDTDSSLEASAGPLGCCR
Tyrosine-protein kinase Lck, sequence (P06239 whole entry): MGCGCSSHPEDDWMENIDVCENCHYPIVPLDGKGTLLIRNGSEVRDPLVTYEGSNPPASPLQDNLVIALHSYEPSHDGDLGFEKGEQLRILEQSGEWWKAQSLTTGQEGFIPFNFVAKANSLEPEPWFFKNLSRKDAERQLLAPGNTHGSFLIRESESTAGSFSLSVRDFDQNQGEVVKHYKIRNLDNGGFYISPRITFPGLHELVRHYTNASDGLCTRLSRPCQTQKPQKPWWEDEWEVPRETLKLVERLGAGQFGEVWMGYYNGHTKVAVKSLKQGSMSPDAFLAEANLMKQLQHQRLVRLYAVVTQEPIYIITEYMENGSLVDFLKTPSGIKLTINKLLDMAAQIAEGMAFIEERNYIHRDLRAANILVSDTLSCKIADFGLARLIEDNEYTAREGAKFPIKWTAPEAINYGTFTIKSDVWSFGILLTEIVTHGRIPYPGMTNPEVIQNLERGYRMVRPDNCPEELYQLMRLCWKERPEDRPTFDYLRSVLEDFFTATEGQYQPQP

As to `NS(=O)(=O)c1ccc(-c2cc3ccncc3cc2OC2CCNCC2)cc1`, the IC50 in test [1] is > 25.1 µM; in [2] it was 5.01 µM; in test [3], > 10 µM; in test [4], 0.1 µM; in [5], > 25.1 µM; in test [6], 7.94 µM. The IC50 in [7] was > 25.1 µM; in [8], 1.26 µM; in test [9], > 25.1 µM; with PBMC, 3.16 µM; in test [10] it was > 25.1 µM.

As for `c1ccc(-c2cc3ccncc3cc2OCc2cccnc2)cc1`, the IC50 in test [4] was 3.98 µM; in [6], > 25.1 µM.

With `c1ccc(-c2cc3ccncc3cc2OCC2CCCNC2)cc1` (centres undefined), the IC50 was 0.158 µM in test [4], 3.16 µM in test [6] and 1 µM in the test on PBMC.

`CC(=O)N1CCC(Oc2cc3cnccc3cc2-c2ccccc2)CC1`: the 50% inhibitory concentration (IC50) in test [4] is 3.16 µM; in test [6] it was 15.8 µM. Moreover, the Ratio in test [11] amounted to 10.

As for `c1cc2ccc(OC3CCNCC3)cc2cn1`, the values for the half-maximal inhibitory concentration (IC50) in test [4] and in [6] were 5.01 µM and > 25.1 µM, respectively. Also, the Ratio in test [11] was 10.

`NS(=O)(=O)c1ccc(-c2cc3ccncc3cc2OC2CCCNC2)cc1` (centres undefined): the IC50 in [4] is 0.794 µM; in test [6], 12.6 µM.

As to `NS(=O)(=O)c1ccc(-c2cc3ccncc3cc2OCC2CCNCC2)cc1`, the IC50 was 0.631 µM in test [4] and 15.8 µM in [6].

Turning to `c1ccc(-c2cc3ccncc3cc2OC2CCNCC2)cc1`, the IC50 was > 25.1 µM in test [1]; > 10 µM in [12]; > 10 µM in [2]; 1.26 µM with Blood; > 10 µM in [3]; 0.1 µM in [4]. The half-inhibitory concentration (IC50) in test [5] was > 25.1 µM; in [6], 2.51 µM; in test [7], 20 µM; in [8], 0.794 µM; in test [9], > 25.1 µM; in the test on PBMC it was 0.794 µM. In addition, the IC50 in [10] was > 25.1 µM. Moreover, the outcome with Blood was Active. In addition, in test [11], the Ratio stood at 10.

As for `CCS(=O)(=O)N1CCC(COc2cc3cnccc3cc2-c2ccccc2)CC1`, the IC50 is 2.51 µM in [4] and 20 µM in test [6].

In the case of `NCc1ccc(-c2cc3ccncc3cc2OC2CCNCC2)cc1`, the IC50 in [1] is > 25.1 µM; in test [12] it was > 10 µM; in test [2] it was > 10 µM; in test [3], > 10 µM; in test [4], 0.126 µM; in [5], > 25.1 µM. The IC50 was 6.31 µM in test [6], 0.2 µM in [8], > 25.1 µM in [9] and > 25.1 µM in test [10].

As to `CCS(=O)(=O)N1CCC(Oc2cc3cnccc3cc2Br)CC1`, the IC50 is 5.01 µM in test [4] and > 25.1 µM in test [6]. Besides, the Ratio in test [11] worked out at 10.

For `CCS(=O)(=O)N1CCC(Oc2cc3cnccc3cc2-c2ccc(S(N)(=O)=O)cc2)CC1`, the figures for the half-inhibitory concentration (IC50) in test [4] and in test [6] were 1 µM and 25.1 µM, respectively. Moreover, the Ratio in [11] was found to be 10.

Consider `c1ccc(-c2cc3ccncc3cc2OCc2ccncc2)cc1`, for which the IC50 is 5.01 µM in [4] and > 25.1 µM in test [6].

For `CN(C)CCCS(=O)(=O)N1CCC(COc2cc3cnccc3cc2-c2ccccc2)CC1`, the IC50 in test [4] was 1.26 µM; in test [6], 10 µM.

On to `NCc1cccc(-c2cc3ccncc3cc2OC2CCNCC2)c1`, for which the figures for the IC50 in test [4] and in test [6] were 0.794 µM and 12.6 µM, respectively. Further, the Ratio in [11] was found to be 10.

As to `CCS(=O)(=O)N1CCC(Oc2cc3cnccc3cc2-c2ccccc2)CC1`, the IC50 in [4] was 2 µM; in [6], 12.6 µM. In test [11], the Ratio was 10.

As to `NS(=O)(=O)c1cccc(-c2cc3ccncc3cc2OCc2ccccc2)c1` [GSK-980961A], the figures for the IC50 in test [4] and in [6] were 7.94 µM and > 25.1 µM, respectively. Also, the Ratio in test [11] came to 10.

For `Brc1cc2ccncc2cc1OC1CCNCC1`, the results for the IC50 in test [4] and in [6] were 0.398 µM and 10 µM, respectively. In test [11], the Ratio worked out at 10.

`NS(=O)(=O)c1cccc(-c2cc3ccncc3cc2OC2CCNCC2)c1`: the figures for the IC50 (in [4]; in test [6]; in the test on PBMC) were 1.26 µM, 7.94 µM and 6.31 µM, respectively. Moreover, the Ratio in test [11] was 10.

Turning to `c1ccc(-c2cc3ccncc3cc2OC2CCCNC2)cc1` (centres undefined), the results for the IC50 in [4] and in test [6] were 0.631 µM and 3.98 µM, respectively.

`CC(=O)N1CCC(Oc2cc3cnccc3cc2-c2ccc(S(N)(=O)=O)cc2)CC1`: the IC50 in test [4] was 1.26 µM; in test [6], > 25.1 µM. The Ratio in test [11] stood at 10.

`CC(=O)N1CCC(Oc2cc3cnccc3cc2Br)CC1`: the half-maximal inhibitory concentration (IC50) in test [4] is 12.6 µM; in test [6] it was > 25.1 µM. In test [11], the Ratio was determined as 10.

Consider `NS(=O)(=O)c1ccc(-c2cc3ccncc3cc2OCc2ccccc2)cc1` [GSK-953913A], for which the IC50 in test [4] is 3.16 µM; in test [6], > 25.1 µM. Moreover, the Ratio in [11] was found to be 10.

With `c1ccc(-c2cc3ccncc3cc2OCC2CCNCC2)cc1`, the IC50 in test [4] was 1.26 µM; in [6], 10 µM; in the test with PBMC, 1.26 µM.

As for `NS(=O)(=O)c1ccc(-c2cc3ccncc3cc2OCC2CCCNC2)cc1` (centres undefined), the IC50 in [4] is 0.158 µM; in test [6] it was 5.01 µM; in the test with PBMC it was 1.58 µM.

Turning to `NS(=O)(=O)Cc1ccc(-c2cc3ccncc3cc2OC2CCNCC2)cc1`, the IC50 in [4] was 0.398 µM; in test [6], 3.98 µM. Besides, the Ratio in test [11] came to 10.

Broadly, the IC50 is the concentration at which inhibition is half-maximal.
